ChEMBL document CHEMBL3124924, “Bifunctional ethyl 2-amino-4-methylthiazole-5-carboxylate derivatives: synthesis and in vitro biological evaluation as antimicrobial and anticancer agents” (2014)
Values after ≈ are worked out from the molar mass of the structure shown. Active and inactive are the calls of the source. The rule behind the calls is not given here.

Experiments:
[1] = test system: NCI-H226; assay: Cytotoxicity against human NCI-H226 cells assessed as growth inhibition at 10 uM after 48 hrs by SRB assay; assay type: functional; conditions: NCI-H226, 48 h, read-out: GI
Procedure, shortened: (§1)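 NCI-60 one-dose primary screen run by the NCI Drug Evaluation Branch across the full 60-line panel. Single high-dose treatment with 48 h continuous drug exposure. Cell growth estimated by sulforhodamine B protein staining. Results given as percent growth of treated cells and expressed as percentage growth inhibition.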

[2] = test system: HOP-92; assay: Cytotoxicity against human HOP92 cells assessed as growth inhibition at 10 uM after 48 hrs by SRB assay; assay type: functional; conditions: HOP-92, 48 h, read-out: GI; procedure, shortened: as §1
[3] = test system: UACC-62; assay: Cytotoxicity against human UACC62 cells assessed as growth inhibition at 10 uM after 48 hrs by SRB assay; assay type: functional; conditions: UACC-62, 48 h, read-out: GI; procedure, shortened: as §1
[4] = test system: RPMI-8226; assay: Cytotoxicity against human RPMI8226 cells assessed as growth inhibition at 10 uM after 48 hrs by SRB assay; assay type: functional; conditions: RPMI-8226, 48 h, read-out: GI; procedure, shortened: as §1
[5] = test system: LOX IMVI; assay: Cytotoxicity against human LOXIMVI cells assessed as growth inhibition at 10 uM after 48 hrs by SRB assay; assay type: functional; conditions: read-out: GI; procedure, shortened: as §1
[6] = test system: IGROV-1; assay: Cytotoxicity against human IGROV1 cells assessed as growth inhibition at 10 uM after 48 hrs by SRB assay; assay type: functional; conditions: IGROV-1, 48 h, read-out: GI; procedure, shortened: as §1
[7] = test system: MDA-MB-468; assay: Cytotoxicity against human MDA-MB-468 cells assessed as growth inhibition at 10 uM after 48 hrs by SRB assay; assay type: functional; conditions: MDA-MB-468, 48 h, read-out: GI; procedure, shortened: as §1
[8] = test system: SN12C; assay: Cytotoxicity against human SN12C cells assessed as growth inhibition at 10 uM after 48 hrs by SRB assay; assay type: functional; conditions: read-out: GI; procedure, shortened: as §1
[9] = test system: Escherichia coli; assay: Antibacterial activity against Escherichia coli ATCC 25922 assessed as growth inhibition after 48 hrs by two-fold serial dilution assay; assay type: functional; conditions: ATCC 25922, 48 h
Procedure, shortened: (§2)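 Twofold serial broth dilution run on compounds giving inhibition zones of 13 mm or more. Organisms pre-grown in suitable broth at 37 °C, 24 h for bacteria and 48 h for fungi. Dilution series 200, 100, 50, 25, 12.5, 6.25. Each 5 mL tube inoculated with 0.1 mL and incubated 37 °C for 48 h. Tubes scored for presence or absence of growth.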

[10] = test system: A498; assay: Cytotoxicity against human A498 cells assessed as growth inhibition at 10 uM after 48 hrs by SRB assay; assay type: functional; conditions: A498, 48 h, read-out: GI; procedure, shortened: as §1
[11] = test system: Candida albicans; assay: Antifungal activity against Candida albicans ATCC 10231 assessed as growth inhibition at 1 mg/mL after 48 hrs by agar-cup diffusion method; assay type: functional; conditions: ATCC 10231, 48 h, read-out: DIZ
Procedure, shortened: (§3)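 Agar-cup diffusion: 1 mL of 6 h broth culture seeded per 100 mL molten sterile agar at 45 °C and poured into plates. 8 mm cups cut, each filled with 0.1 mL of 1 mg/mL test solution. Incubated 37 °C for 24 h, 48 h for C. albicans. DMSO control per organism. Inhibition zone diameter in mm, mean of three measurements.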

[12] = test system: Bacillus spizizenii; assay: Antibacterial activity against Bacillus subtilis ATCC 6633 assessed as growth inhibition after 48 hrs by two-fold serial dilution assay; assay type: functional; conditions: ATCC 6633, 48 h; procedure, shortened: as §2
[13] = Cytotoxicity against human NCI-ADR-RES cells assessed as growth inhibition at 10 uM after 48 hrs by SRB assay; assay type: functional; conditions: read-out: GI; procedure, shortened: as §1
[14] = test system: Pseudomonas aeruginosa; assay: Antibacterial activity against Pseudomonas aeruginosa ATCC 27853 assessed as growth inhibition after 48 hrs by two-fold serial dilution assay; assay type: functional; conditions: ATCC 27853, 48 h; procedure, shortened: as §2
[15] = test system: SK-MEL-2; assay: Cytotoxicity against human SK-MEL-2 cells assessed as growth inhibition at 10 uM after 48 hrs by SRB assay; assay type: functional; conditions: SK-MEL-2, 48 h, read-out: GI; procedure, shortened: as §1
[16] = test system: SK-MEL-5; assay: Cytotoxicity against human SK-MEL-5 cells assessed as growth inhibition at 10 uM after 48 hrs by SRB assay; assay type: functional; conditions: SK-MEL-5, 48 h, read-out: GI; procedure, shortened: as §1
[17] = test system: HCT-15; assay: Cytotoxicity against human HCT15 cells assessed as growth inhibition at 10 uM after 48 hrs by SRB assay; assay type: functional; conditions: HCT-15, 48 h, read-out: GI; procedure, shortened: as §1
[18] = test system: PC-3; assay: Cytotoxicity against human PC3 cells assessed as growth inhibition at 10 uM after 48 hrs by SRB assay; assay type: functional; conditions: PC-3, 48 h, read-out: GI; procedure, shortened: as §1
[19] = test system: K562; assay: Cytotoxicity against human K562 cells assessed as growth inhibition at 10 uM after 48 hrs by SRB assay; assay type: functional; conditions: K562, 48 h, read-out: GI; procedure, shortened: as §1
[20] = test system: Escherichia coli; assay: Antibacterial activity against Escherichia coli ATCC 25922 assessed as growth inhibition at 1 mg/mL after 24 hrs by agar-cup diffusion method; assay type: functional; conditions: ATCC 25922, 24 h, read-out: DIZ; procedure, shortened: as §3
[21] = test system: HT-29; assay: Cytotoxicity against human HT-29 cells assessed as growth inhibition at 10 uM after 48 hrs by SRB assay; assay type: functional; conditions: HT-29, 48 h, read-out: GI; procedure, shortened: as §1
[22] = test system: Bacillus spizizenii; assay: Antibacterial activity against Bacillus subtilis ATCC 6633 assessed as growth inhibition at 1 mg/mL after 24 hrs by agar-cup diffusion method; assay type: functional; conditions: ATCC 6633, 24 h, read-out: DIZ; procedure, shortened: as §3
[23] = test system: Pseudomonas aeruginosa; assay: Antibacterial activity against Pseudomonas aeruginosa ATCC 27853 assessed as growth inhibition at 1 mg/mL after 24 hrs by agar-cup diffusion method; assay type: functional; conditions: ATCC 27853, 24 h, read-out: DIZ; procedure, shortened: as §3
[24] = test system: SF-268; assay: Cytotoxicity against human SF268 cells assessed as growth inhibition at 10 uM after 48 hrs by SRB assay; assay type: functional; conditions: SF-268, 48 h, read-out: GI; procedure, shortened: as §1
[25] = test system: Staphylococcus aureus; assay: Antibacterial activity against Staphylococcus aureus ATCC 6538 assessed as growth inhibition after 48 hrs by two-fold serial dilution assay; assay type: functional; conditions: ATCC 6538, 48 h; procedure, shortened: as §2
[26] = test system: Escherichia coli; assay: Bactericidal activity against Escherichia coli ATCC 25922 after 18 hrs; assay type: functional; conditions: ATCC 25922, 18 h
Procedure, shortened: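 Continuation of the broth-dilution MIC test. A loopful from each tube without visible growth spread on a quarter of a Mueller-Hinton agar plate and incubated 18 h. Lowest concentration giving no growth on subculture taken as the MBC.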

[27] = test system: Aspergillus niger; assay: Antifungal activity against Aspergillus niger assessed as growth inhibition at 1 mg/mL after 24 hrs by agar-cup diffusion method; assay type: functional, organism-based; procedure, shortened: as §3
[28] = test system: SW-620; assay: Cytotoxicity against human SW620 cells assessed as growth inhibition at 10 uM after 48 hrs by SRB assay; assay type: functional; conditions: SW-620, 48 h, read-out: GI; procedure, shortened: as §1
[29] = test system: CCRF-CEM; assay: Cytotoxicity against human CCRF-CEM cells assessed as growth inhibition at 10 uM after 48 hrs by SRB assay; assay type: functional; conditions: read-out: GI; procedure, shortened: as §1
[30] = Cytotoxicity against human UO31 cells assessed as growth inhibition at 10 uM after 48 hrs by SRB assay; assay type: functional; conditions: UO-31, 48 h, read-out: GI; procedure, shortened: as §1
[31] = test system: SR; assay: Cytotoxicity against human SR cells assessed as growth inhibition at 10 uM after 48 hrs by SRB assay; assay type: functional; conditions: read-out: GI; procedure, shortened: as §1
[32] = test system: HCT-116; assay: Cytotoxicity against human HCT116 cells assessed as growth inhibition at 10 uM after 48 hrs by SRB assay; assay type: functional; conditions: HCT-116, 48 h, read-out: GI; procedure, shortened: as §1

CCOC(=O)c1sc(NC(=O)Nc2ccccc2)nc1C
inhibition of growth at 10 µM [1]: 11.3%
inhibition of growth at 10 µM [2]: 64.2%
inhibition of growth at 10 µM [3]: 20%
inhibition of growth at 10 µM [4]: 22.8%
inhibition of growth at 10 µM [5]: 4.13%
inhibition of growth at 10 µM [6]: 72.9%
inhibition of growth at 10 µM [7]: 18.4%
inhibition of growth at 10 µM [8]: 4.19%
MIC [9]: 25 µg/mL (≈ 81.9 µM)
inhibition of growth at 10 µM [10]: 28.9%
zone of inhibition at 1000 µg/mL [11]: > 13 mm
MIC [12]: 50 µg/mL (≈ 164 µM)
inhibition of growth at 10 µM [13]: 13.9%
MIC [14]: 50 µg/mL (≈ 164 µM)
inhibition of growth at 10 µM [15]: 77.6%
inhibition of growth at 10 µM [16]: 4.58%
inhibition of growth at 10 µM [17]: < 10%
inhibition of growth at 10 µM [18]: 4.18%
inhibition of growth at 10 µM [19]: 39%
zone of inhibition at 1000 µg/mL [20]: > 13 mm
inhibition of growth at 10 µM [21]: 24.1%
zone of inhibition at 1000 µg/mL [22]: > 13 mm
zone of inhibition at 1000 µg/mL [23]: > 13 mm
inhibition of growth at 10 µM [24]: 4.88%
MIC [25]: 25 µg/mL (≈ 81.9 µM)
MBC [26]: 25 µg/mL (≈ 81.9 µM)
growth inhibition (GI) [27]: inactive
inhibition of growth at 10 µM [28]: 2.85%
inhibition of growth at 10 µM [29]: 22%
inhibition of growth at 10 µM [30]: 16.1%
inhibition of growth at 10 µM [31]: 14.3%
inhibition of growth at 10 µM [32]: 16.3%

CCOC(=O)c1sc(NC(=O)NC2CCCCC2)nc1C
inhibition of growth at 10 µM [1]: 9.89%
inhibition of growth at 10 µM [2]: 53.9%
inhibition of growth at 10 µM [3]: 26%
inhibition of growth at 10 µM [4]: 4.13%
inhibition of growth at 10 µM [5]: 13%
inhibition of growth at 10 µM [6]: 43.7%
inhibition of growth at 10 µM [7]: < 10%
inhibition of growth at 10 µM [8]: 5.62%
MIC [9]: 50 µg/mL (≈ 161 µM)
inhibition of growth at 10 µM [10]: 15.3%
zone of inhibition at 1000 µg/mL [11]: > 13 mm
MIC [12]: 100 µg/mL (≈ 321 µM)
inhibition of growth at 10 µM [13]: 8.96%
inhibition of growth at 10 µM [15]: 64.1%
inhibition of growth at 10 µM [16]: 8.95%
inhibition of growth at 10 µM [17]: 14.3%
inhibition of growth at 10 µM [18]: < 10%
inhibition of growth at 10 µM [19]: 9.69%
zone of inhibition at 1000 µg/mL [20]: > 13 mm
inhibition of growth at 10 µM [21]: 15.5%
zone of inhibition at 1000 µg/mL [22]: > 13 mm
zone of inhibition at 1000 µg/mL [23]: > 13 mm
inhibition of growth at 10 µM [24]: 12.6%
MIC [25]: 50 µg/mL (≈ 161 µM)
MBC [26]: 100 µg/mL (≈ 321 µM)
growth inhibition (GI) [27]: inactive
inhibition of growth at 10 µM [28]: 7.5%
inhibition of growth at 10 µM [29]: 6.76%
inhibition of growth at 10 µM [30]: 10.6%
inhibition of growth at 10 µM [31]: 35.3%
inhibition of growth at 10 µM [32]: 14.2%
